Published values collected from several papers.
Target: Tyrosine-protein kinase FRK (FRK, Homo sapiens, UniProt P42685)

Compound | effect on | mode | method | tested at | measurement | result
C[C@H](NC(=O)c1cnc2n1[C@](C)(Cc1ccc(C#N)cc1)C(=O)N2c1cc(Cl)c(F)c(Cl)c1)C(=O)NC1(c2ccccn2)CC1 | cell-free assay |  | competition with immobilised ligand | 1 µM | remaining binding | 68%
CC(C)(C)c1nc2c(s1)c1nc(N)ncc1c1ccc(NS(=O)(=O)c3c(F)cccc3F)c(F)c12 | enzyme activity | inhibitor | radiometric | 1 µM | remaining activity | 103%
O=C(Nc1cnn(-c2csc(C(=O)NC3COC3)c2)c1)Nc1c(F)cccc1Cl | enzyme activity | inhibitor |  | 5 µM | remaining activity | 95.6%
CCN(CC)CCNC(=O)c1c(C)[nH]c(/C=C2\C(=O)Nc3ccc(Cl)cc32)c1C | enzyme activity | inhibitor |  | 0.5 µM | remaining activity | 59.3%
COc1cc(Cl)c(C(=O)N[C@@H](CN[C@H]2CC[C@@H](N)CC2)Cc2ccc(C#N)cc2)cc1-c1ccc(CN[C@H](C)c2ccc(C)cc2)o1 | enzyme activity | inhibitor |  | 1 µM | remaining activity | 99%
CC/C(=N\NC(=O)NCc1cccc(O)c1)c1ccc(O)c(C)c1O | enzyme activity | inhibitor |  | 0.1 µM | inhibition | 0.5%
O=c1cc(-c2cccc3c2Sc2ccccc2S3)oc(N2CCOCC2)c1 | enzyme activity | inhibitor |  | 0.5 µM | remaining activity | 99.5%
Cc1nc(N2CC[C@@H](O)C2)ncc1-c1cc(C(F)(F)F)cc2[nH]ncc12 | cell-free assay |  | competition with immobilised ligand | 1 µM | remaining binding | 98%
CNC(=O)c1cc2c(Oc3ccc(NC(=O)C4(C(=O)Nc5ccc(F)cc5)CC4)cc3)ccnc2cc1OC | enzyme activity | inhibitor | radiometric | 1 µM | inhibition | 99%
CN([C@@H]1CCc2c(CC(=O)O)c3cc(S(C)(=O)=O)ccc3n2C1)S(=O)(=O)c1ccc(F)cc1 | cell-free assay |  | competition with immobilised ligand | 1 µM | remaining binding | 100%
O=C1Nc2ccc(Cl)cc2C1=Cc1cc(Cl)c(O)c(Cl)c1 | cell-free assay |  |  | 0.5 µM | remaining signal | 70.3%
CCN(CC)c1ccc(C2=NNC(=O)CC2C)cc1[N+](=O)[O-] (stereo not shown) | enzyme activity | inhibitor |  | 10 µM | remaining activity | 83%
Cc1c(C(=O)O)cc(-c2ccc(C3CCNCC3)cc2)c2ccc(-c3ccc(C(F)(F)F)cc3)cc12 | cell-free assay |  | competition with immobilised ligand | 1 µM | remaining binding | 100%
c1nc2c(Nc3ccc4c(c3)OCCO4)nc(Nc3ccc4c(c3)OCCO4)nc2[nH]1 | enzyme activity | inhibitor |  | 10 µM | activity vs control | 22%
CC1=C(C#N)[C@@H](c2ccc3[nH]nc(C)c3c2)C(C#N)=C(c2ccc(Cl)cc2)N1 | cell-free assay |  | competition with immobilised ligand | 1 µM | remaining binding | 100%
Cc1ccc(C(=O)NCc2ccsc2)cc1C#Cc1cn(C(C)C)c2ncnc(N)c12 | enzyme activity | inhibitor |  | 1 µM | activity vs control | 2%
Cc1cnc(NC2CCOCC2)nc1-n1cnc(C(=O)NC(CN)c2cc(F)cc(Cl)c2)c1 (stereo not shown) | enzyme activity | inhibitor | radiometric | 1 µM | remaining activity | 98%
Cc1ccc(Nc2nccc(N(C)c3ccc4c(C)n(C)nc4c3)n2)cc1S(N)(=O)=O | cell-free assay |  |  | 0.5 µM | remaining signal | 58.1%
CC(=O)N1CCC(c2ccc(C(=O)NC3=NCCN3)cc2C(F)(F)F)CC1 | cell-free assay |  | competition with immobilised ligand | 1 µM | remaining binding | 97%
COc1cc2ncnc(Nc3ccc(Oc4ccccc4)cc3C)c2cc1OC | enzyme activity | inhibitor |  | 1 µM | inhibition | 63%
CC(=O)Nc1c(C(C)=O)c(=O)n(C)c2nc(-c3ccc(Cl)cc3Cl)c(-c3ccc(Cl)cc3)cc12 | cell-free assay |  | competition with immobilised ligand | 1 µM | remaining binding | 100%
CCN(CC)CCNC(=O)c1c(C)[nH]c(/C=C2\C(=O)Nc3ccc(F)cc32)c1C | enzyme activity | inhibitor |  | 0.3 µM | inhibition | 47%
